Experimental data taken from publication PMC2862791 (Journal of controlled release : official journal of the …, 2010).

Key:
3T3-L1 cells [1] = experiment: Cell cytotoxicity; assay type: cell-based; conditions: MTT, 24 h
In short: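 3T3-L1 cells were differentiated under hypoxia (100 μM CoCl2 in differentiation medium, refreshed every 2 days) and treated for 24 h at 37 °C with the test compound, at 1.5 μg/μl ASO equivalent. MTT (5 mg/ml in complete DMEM) was then added for 5 h. Formazan was dissolved in DMSO and absorbance read. Viability (%) = OD(sample)/OD(control) × 100.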

3T3-L1 cells [2] = experiment: Cellular uptake and intracellular localization by confocal microscopy; assay type: cell-based; conditions: 6-FAM-tagged ASO, 24 h; for cellular uptake, control group: non-differentiated control (Con) cells
In short: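 Control or normoxic-differentiated 3T3-L1 cells were detached at day 4 after induction and re-seeded on chambered coverglass at 70% confluency. After about 20 h, cells were given 6-FAM (3′)-labelled ASO conjugate, or equivalent ASO or ionic complex, for 24 h without serum deprivation. After a PBS wash, live cells were imaged by laser-scanning confocal microscopy (water immersion ×60, 37 °C, 5% CO2).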

ASO: PS modified antisense-HIF1α-oligonucleotide, 5’-ACAACGCGGGCACCGATTCGCCATG-3’ (antisense ACAACGCGGGCACCGATTCGCCATG; all phosphorothioate, sugars by position and methylation of C not given here)
cell viability under hypoxia compared to that of control (3T3-L1 cells [1]; differentiation under hypoxia, 1.5 μg/μl ASO): statistically indistinguishable
concentration showing significant cell toxicity (3T3-L1 cells [1]; non-differentiated control 3T3-L1 cells, AS-L containing 0-10 μg/μl of ASO): ≥ 2 µg/µL
cellular uptake, differentiation group under normoxia (3T3-L1 cells [2]; differentiation under normoxia (D)): unable to internalize into cells
cellular uptake, control group (3T3-L1 cells [2]): unable to internalize into cells

MMO: PS modified mismatch-HIF1α-oligonucleotide, 5’-GTGATCCCCTGCTCTTGCCGT-3’ (GTGATCCCCTGCTCTTGCCGT; all phosphorothioate, sugars by position and methylation of C not given here) [reference compound]
cellular uptake, control group (3T3-L1 cells [2]): unable to internalize into cells
